In data set [1] the test system is Mus musculus. The experiment in a line: Anticonvulsant activity in Albino mouse at 30 mg/kg, ip after 4 hrs by MES assay. In kind it is functional, organism-based. The arrangement: dose 30 mg/kg. In short, it runs like this: (§1)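 Mice given compound ip at 30, 100 and 300 mg/kg in 30% polyethylene glycol 400 and 10% water, 0.01 mL/g body weight. Three animals per dose. Maximal electroshock (MES) or pentylenetetrazol (PTZ) seizure tests were run 0.5 and 4 h after dosing, and animals protected were counted.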

Data set [2] concerns Mus musculus. Description: Anticonvulsant activity in Albino mouse at 100 mg/kg, ip after 4 hrs by MES assay. In kind it is functional, organism-based. The arrangement: dose 100 mg/kg. In short, it runs like this: as §1
In data set [3] the test system is Mus musculus. The experiment in a line: Anticonvulsant activity in Albino mouse at 30 mg/kg, ip after 0.5 hrs by PTZ assay. In kind it is functional, organism-based. Details: dose 30 mg/kg. The method in brief: as §1
The subject of data set [4] is Mus musculus. The experiment in a line: Anticonvulsant activity in Albino mouse at 100 mg/kg, ip after 4 hrs by PTZ assay. Details: dose 100 mg/kg. In kind it is functional, organism-based. In short, it runs like this:
as §1

Data set [5] deals with Mus musculus. The experiment in a line: Anticonvulsant activity in Albino mouse at 30 mg/kg, ip after 4 hrs by PTZ assay. In kind it is functional, organism-based. The arrangement: dose 30 mg/kg. The method in brief: as §1
For data set [6], the system named is Mus musculus. Description: Neurotoxicity in Albino mouse at 30 mg/kg, ip after 0.5 hrs by RotoRod test. In kind it is toxicity, organism-based. Details: dose 30 mg/kg, route intraperitoneal. The settings on record: in vivo. In short, it runs like this: (§2)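 RotoRod neurotoxicity screen in mice dosed ip at 30, 100 and 300 mg/kg, in vehicle of 30% PEG 400 and 10% water (0.01 mL/g). Three animals per dose, tested 0.5 and 4 h after administration. Affected animals were scored per group.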

The subject of data set [7] is Mus musculus. Description: (§3) Neurotoxicity in intraperitoneally dosed Albino mouse by RotoRod test. The data set is classed as toxicity, organism-based. The following applies: in vivo, ip. The method in brief: (§4)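 Median neurotoxic dose in albino mice given compound ip in 30% PEG 400 and 10% water, at the time of peak effect. Six animals per dose were tested on RotoRod and the percentage showing minimal neurotoxicity was recorded. Where TD50 could not be completed, the highest dose tested is reported.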
(In general: Falling from the rotarod earlier than controls is read as motor impairment.)

Data set [8] is described as follows: as §3. In kind it is toxicity, organism-based. The following applies: Albino, in vivo, ip. The method in brief: as §4
The subject of data set [9] is Mus musculus. Description: Neurotoxicity in Albino mouse at 100 mg/kg, ip after 4 hrs by RotoRod test. The data set is classed as toxicity, organism-based. The arrangement: dose 100 mg/kg, route intraperitoneal. The settings on record: in vivo. In short, it runs like this:
as §2

In data set [10] the test system is Mus musculus. The experiment in a line: Neurotoxicity in Albino mouse at 100 mg/kg, ip after 0.5 hrs by RotoRod test. The arrangement: dose 100 mg/kg, route intraperitoneal. In kind it is toxicity, organism-based. The settings on record: in vivo. In short, it runs like this: as §2
The test system of data set [11] is Mus musculus. Description: Neurotoxicity in intraperitoneally dosed Albino mouse at 385 umol/kg by RotoRod test. In kind it is toxicity, organism-based. The following applies: in vivo, ip. In short, it runs like this:
as §4

In data set [12] the test system is Mus musculus. Description: Anticonvulsant activity in intraperitoneally dosed Albino mouse at 385 umol/kg by PTZ assay. In kind it is functional, organism-based. In short, it runs like this: (§5)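 Phase II PTZ test in albino mice dosed ip (30% PEG 400 and 10% water), at the predetermined time of peak effect, in groups of six animals.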
For data set [13], the species on record is Mus musculus. Description: Protective index, ratio of TD50 against Albino mouse to ED50 for Albino mouse. In kind it is functional.
For data set [14], the system named is Mus musculus. Description: Neurotoxicity in Albino mouse at 30 mg/kg, ip after 4 hrs by RotoRod test. The data set is classed as toxicity, organism-based. The arrangement: dose 30 mg/kg, route intraperitoneal. The following applies: in vivo. In short, it runs like this: as §2
Data set [15] relates to Mus musculus. Description: Anticonvulsant activity assessed as time of peak effect in intraperitoneally dosed Albino mouse by MES assay. The data set is classed as functional. The method in brief: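 Phase II quantification in albino mice (ip; 30% PEG 400 and 10% water vehicle). Time of peak effect was determined first. Groups of six mice then received different doses at that time. MES ED50 is the dose protecting 50% of animals, in µmol/kg.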

The test system of data set [16] is Mus musculus. Description: Anticonvulsant activity in Albino mouse at 100 mg/kg, ip after 0.5 hrs by PTZ assay. The data set is classed as functional, organism-based. The arrangement: dose 100 mg/kg. In short, it runs like this:
as §1

In data set [17] the test system is Mus musculus. The experiment in a line: Anticonvulsant activity in intraperitoneally dosed Albino mouse at 481 umol/kg by PTZ assay. The data set is classed as functional, organism-based. In short, it runs like this: as §5
The test system of data set [18] is Mus musculus. The experiment in a line: Neurotoxicity in intraperitoneally dosed Albino mouse at 481 umol/kg by RotoRod test. The data set is classed as toxicity, organism-based. The following applies: in vivo, ip. The method in brief: as §4
Data set [19] concerns Mus musculus. Description: Neurotoxicity in intraperitoneally dosed Albino mouse at 362 umol/kg by RotoRod test. In kind it is toxicity, organism-based. The following applies: in vivo, ip. In short, it runs like this:
as §4

For data set [20], the system named is Mus musculus. Description: Anticonvulsant activity in Albino mouse at 100 mg/kg, ip after 0.5 hrs by MES assay. In kind it is functional, organism-based. Details: dose 100 mg/kg. The method in brief: as §1
Data set [21] concerns Mus musculus. Description: Anticonvulsant activity in intraperitoneally dosed Albino mouse at 362 umol/kg by PTZ assay. The data set is classed as functional, organism-based. In short, it runs like this: as §5
The subject of data set [22] is Mus musculus. Description: Anticonvulsant activity in Albino mouse at 300 mg/kg, ip after 0.5 hrs by PTZ assay. In kind it is functional, organism-based. Details: dose 300 mg/kg. In short, it runs like this: as §1
Data set [23] relates to Mus musculus. The experiment in a line: Anticonvulsant activity in intraperitoneally dosed Albino mouse at 1613 umol/kg by PTZ assay. In kind it is functional, organism-based. In short, it runs like this: as §5
Data set [24] has as its system Mus musculus. Description: Anticonvulsant activity in Albino mouse at 300 mg/kg, ip after 4 hrs by MES assay. The arrangement: dose 300 mg/kg. The data set is classed as functional, organism-based. In short, it runs like this:
as §1

Data set [25] deals with Mus musculus. Description: Anticonvulsant activity in intraperitoneally dosed Albino mouse by MES assay. In kind it is functional. The following applies: ip.
Data set [26] deals with Mus musculus. Description: Anticonvulsant activity in Albino mouse at 300 mg/kg, ip after 0.5 hrs by MES assay. In kind it is functional, organism-based. Details: dose 300 mg/kg. In short, it runs like this: as §1
For data set [27], the system named is Mus musculus. Description: Anticonvulsant activity in Albino mouse at 300 mg/kg, ip after 4 hrs by PTZ assay. In kind it is functional, organism-based. The arrangement: dose 300 mg/kg. In short, it runs like this: as §1
In data set [28] the test system is Mus musculus. The experiment in a line: Neurotoxic time of peak effect in intraperitoneally dosed Albino mouse by RotoRod test. The settings on record: in vivo, ip. The data set is classed as ADME, organism-based. The method in brief:
as §4

For data set [29], the system named is Mus musculus. The experiment in a line: Neurotoxicity in Albino mouse at 300 mg/kg, ip after 4 hrs by RotoRod test. The following applies: in vivo. The data set is classed as toxicity, organism-based. Details: dose 300 mg/kg, route intraperitoneal. The method in brief:
as §2

Data set [30] concerns Mus musculus. The experiment in a line: Neurotoxicity in Albino mouse at 300 mg/kg, ip after 0.5 hrs by RotoRod test. In kind it is toxicity, organism-based. The arrangement: dose 300 mg/kg, route intraperitoneal. The settings on record: in vivo. The method in brief:
as §2

We go through 4 compounds from ChEMBL document CHEMBL1143719, “Design, synthesis, and anticonvulsant activity of some sulfamides” (Bioorg Med Chem, 2007).

The structures appear in SMILES notation. Calls of active or inactive are those of the source. The calls are words filed in the database; no cut-off is given here.

For the compound `O=S(=O)(NC1CCCCC1)NC1CCCCC1`, the result in the data set on Mus musculus [1], in the data set on Mus musculus [2], with Mus musculus [3], in the data set on Mus musculus [4], in the data set on Mus musculus [5] and with Mus musculus [12] was inactive. For the same compound, in the data set with Mus musculus [16], the outcome was inactive. Further, the Activity result in the data set with Mus musculus [6] is on record as “Non-toxic”; in the data set on Mus musculus [7] it was 0%; in the data set with Mus musculus [9], “Non-toxic”; in the data set on Mus musculus [10], “Non-toxic”; with Mus musculus [11], 0%; in the data set on Mus musculus [14] it was “Non-toxic”. Besides, in the data set with Mus musculus [15], the Activity was determined as 0.5 h. Besides, the TD50 (usually the 50% point of the dose-response relation for the toxic effect studied) in data set [8] is more than 385 µmol/kg. Moreover, the PI in the data set filed under Mus musculus [13] is listed as more than 2.5.

In the case of `CCCCNS(=O)(=O)NCCCC` [BUTYL(BUTYLSULFAMOYL)AMINE], the outcome with Mus musculus [1], in the data set with Mus musculus [2], with Mus musculus [3], in the data set on Mus musculus [4], in the data set with Mus musculus [5] and in the data set on Mus musculus [17] was inactive. For the same compound, the result in the data set on Mus musculus [16] was inactive. In addition, the Activity result in the data set on Mus musculus [6] is reported as “Non-toxic”; with Mus musculus [7], 0%; in the data set on Mus musculus [18] it was 0%; in the data set on Mus musculus [9], “Non-toxic”; with Mus musculus [10], “Non-toxic”; with Mus musculus [14], “Non-toxic”. Also, the Activity in the data set with Mus musculus [15] is 2 h. Further, the TD50 in data set [8] was more than 481 µmol/kg. Also, the PI in the data set listed under Mus musculus [13] was more than 1.6.

For the compound `O=S(=O)(NCc1ccccc1)NCc1ccccc1` [BENZYL(BENZYLSULFAMOYL)AMINE], the outcome with Mus musculus [1], in the data set with Mus musculus [2], in the data set with Mus musculus [3], with Mus musculus [4], with Mus musculus [5] and in the data set with Mus musculus [21] was inactive. Moreover, in the data set on Mus musculus [16], the outcome was inactive. Besides, the Activity result was “Non-toxic” in the data set with Mus musculus [6]; 0% in the data set with Mus musculus [19]; 0% in the data set with Mus musculus [7]; “Non-toxic” in the data set with Mus musculus [9]; “Non-toxic” in the data set on Mus musculus [10]; “Non-toxic” with Mus musculus [14]. Moreover, the Activity in the data set on Mus musculus [15] was found to be 2 h. The compound further returned a TD50 in [8] of more than 362 µmol/kg. Besides, the PI in the data set filed under Mus musculus [13] was more than 1.5. Moreover, the result in the data set on Mus musculus [20] was Active.

Consider `NS(=O)(=O)NCc1ccccc1`, for which the result with Mus musculus [22], in the data set on Mus musculus [23], in the data set with Mus musculus [3], in the data set with Mus musculus [4], in the data set with Mus musculus [5] and in the data set on Mus musculus [27] was inactive. In addition, the result in the data set with Mus musculus [16] was inactive. Moreover, the result with Mus musculus [24], in the data set on Mus musculus [26] and in the data set on Mus musculus [20] was Active. Moreover, the ED50 (usually the midpoint of the dose-response relation) in the data set on Mus musculus [25] came to 239 µmol/kg. For the same compound, the Activity result in the data set on Mus musculus [6] is “Non-toxic”; in the data set on Mus musculus [9] it was “Non-toxic”; with Mus musculus [10] it was “Non-toxic”; in the data set with Mus musculus [28] it was 0.5 h; in the data set on Mus musculus [14] it was “Non-toxic”; in the data set with Mus musculus [15], 0.5 h. Besides, the Activity result in the data set with Mus musculus [29] and with Mus musculus [30] was “Non-toxic” each time. The TD50 in [8] was 1420 µmol/kg. For the same compound, in the data set filed under Mus musculus [13], the PI worked out at 5.9.
